Data on 16 molecules can be found in ChEMBL document CHEMBL3232979, “Discovery of a novel series of orally active nociceptin/orphanin FQ (NOP) receptor antagonists based on a dihydrospiro(piperidine-4,7'-thieno[2,3-c]pyran) scaffold” (J Med Chem, 2014).

Calls of active or inactive are those of the source. No cut-off for these calls is given here. Bounds are passed on as bounds.

The target in one data set is Nociceptin receptor (Homo sapiens, UniProt P41146). The data set is described as follows: Displacement of [3H]-nociceptin from human recombinant NOP receptor expressed in CHO cells after 60 mins by scintillation counting. The data set is classed as cell-based. (Loss of bound radioactivity is the signal in a displacement assay; it reports binding, not function.)
The target of a further data set is Mu-type opioid receptor (Homo sapiens, UniProt P35372). The data set is described as follows: Displacement of [3H]-diprenorphine from human mu opioid receptor after 120 mins by cell based assay. Summed up:
(§1)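 Radioligand binding with [3H]-diprenorphine on membranes from CHO cells overexpressing recombinant human kappa, mu or delta opioid receptor; Ki determined.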

Data set [1] concerns the target Kappa-type opioid receptor (Homo sapiens, UniProt P41145). As to the kind of experiment: Displacement of [3H]-diprenorphine from human kappa opioid receptor after 120 mins by cell based assay. The method in brief:
as §1

For data set [2], the target named is Delta-type opioid receptor (Homo sapiens, UniProt P41143). The data set is described as follows: Displacement of [3H]-diprenorphine from human delta opioid receptor after 120 mins by cell based assay. Summed up: as §1
The subject of data set [3] is Rattus norvegicus. The data set is described as follows: Ex vivo receptor occupancy of NOP receptor in Sprague-Dawley rat brain at 10 mg/kg, po after 24 hrs by LC-MS/MS analysis. In kind it is functional. Summed up: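 Male Sprague-Dawley rats, 220–300 g, 12 h light:dark cycle, free chow and water. A single oral 10 mg/kg dose or oral vehicle was given. 24 h later, nonlabeled tracer was given as an iv tail-vein bolus at 3 μg/kg. Brain was taken 40 min after tracer (hypothalamus, striatum), homogenized in ACN with 0.1% formic acid, centrifuged, diluted with water and read by LC-MS/MS.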

Data set [4] is described as follows: Volume of distribution in Sprague-Dawley rat at 1 mg/kg, iv. The settings on record: in vivo. Also noted: dose 1 mg/kg, route intravenous. In kind it is ADME, organism-based. Summed up: (§2)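 Male Sprague-Dawley rats (n = 3 per treatment), fasted 4–24 h, dosed iv bolus at 1 mg/kg or po at 3 or 10 mg/kg in 20% (w/w) Captisol in 25 mM phosphate buffer pH 2. Arterial blood sampled 0–16 or 24 h into EDTA, and plasma protein-precipitated with internal standard. LC-MS/MS quantitation against plasma standard curve (1–50 000 ng/mL). Noncompartmental analysis. F = dnAUCpo/dnAUCiv.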

Data set [5] can be described thus: AUC (0 to infinity) in Sprague-Dawley rat at 3 mg/kg, po. The data set is classed as ADME, organism-based. Also noted: time infinity, dose 3 mg/kg, route oral. The settings on record: plasma. Summed up: as §2
The nature of data set [6]: Plasma clearance in Sprague-Dawley rat at 1 mg/kg, iv. The data set is classed as ADME, organism-based. Also noted: dose 1 mg/kg, route intravenous. The method in brief: as §2
A short description of data set [7]: Oral bioavailability in Sprague-Dawley rat at 3 mg/kg. In kind it is ADME, organism-based. The following applies: in vivo. The method in brief:
as §2

A short description of data set [8]: Plasma elimination half life in Sprague-Dawley rat at 1 mg/kg, iv. The data set is classed as ADME, organism-based. More on the design: dose 1 mg/kg, route intravenous. The settings on record: read-out: beta t1/2 (converted). The method in brief:
as §2

Data set [9] is described as follows: Metabolic stability in rat hepatic microsomes assessed as GSH-adduct formation. In kind it is ADME, Liver, Microsome. Summed up:
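GSH trapping: compounds incubated with rat hepatic microsomes and glutathione; metabolite profiling by LC/MS for GSH conjugates.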

A short description of data set [10]: Oral bioavailability in Sprague-Dawley rat at 10 mg/kg. The data set is classed as ADME, organism-based. The following applies: in vivo. Summed up:
as §2

In data set [11] the test system is Rattus norvegicus. As to the kind of experiment: Reversal of Ro64-6198-incued hypothermia in po dosed Sprague-Dawley rat administered 60 mins before Ro64-6198 challenge measured after 120 mins. In kind it is functional, organism-based. Summed up: (§3)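 Male Sprague-Dawley rats, 225 g, housed 2 per cage, acclimated at least 90 min. Rectal temperature was taken, then oral gavage of vehicle or test compound (0.03, 0.1 or 0.3 mg/kg). A second temperature was taken at 60 min, then Ro64-6198 (6 mg/kg sc) or vehicle was given, and a third temperature 120 min later. Between-group ANOVA with Dunnett posthoc tests against vehicle and agonist controls.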

Data set [12] can be described thus: AUC (0 to infinity) in Sprague-Dawley rat at 10 mg/kg, po. In kind it is ADME, organism-based. Also noted: time infinity, dose 10 mg/kg, route oral. The following applies: plasma. Summed up:
as §2

For data set [13], the system named is Rattus norvegicus. The data set is described as follows: Toxicity in Sprague-Dawley rat assessed as basal body temperature at 0.03 to 0.3 mg/kg, po after 60 mins. The following applies: in vivo, 1 h.
Data set [14] deals with Rattus norvegicus. As to the kind of experiment: Reversal of Ro64-6198-incued hypothermia in Sprague-Dawley rat at 0.1 to 0.3 mg/kg, po administered 60 mins before Ro64-6198 challenge measured after 120 mins. The data set is classed as functional, organism-based. Summed up: as §3

Kappa-type opioid receptor, sequence (P41145 whole entry): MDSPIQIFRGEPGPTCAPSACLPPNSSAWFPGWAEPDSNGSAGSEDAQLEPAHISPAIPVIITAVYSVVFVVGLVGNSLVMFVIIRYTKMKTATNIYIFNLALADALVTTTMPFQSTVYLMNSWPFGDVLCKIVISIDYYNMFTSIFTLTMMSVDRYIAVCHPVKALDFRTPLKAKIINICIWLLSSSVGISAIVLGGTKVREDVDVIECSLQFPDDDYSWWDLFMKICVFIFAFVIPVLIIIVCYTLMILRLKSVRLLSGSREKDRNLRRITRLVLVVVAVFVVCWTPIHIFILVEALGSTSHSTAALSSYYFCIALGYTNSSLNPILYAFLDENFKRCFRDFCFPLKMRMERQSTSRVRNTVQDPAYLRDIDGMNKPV
Mu-type opioid receptor, sequence (P35372 whole entry): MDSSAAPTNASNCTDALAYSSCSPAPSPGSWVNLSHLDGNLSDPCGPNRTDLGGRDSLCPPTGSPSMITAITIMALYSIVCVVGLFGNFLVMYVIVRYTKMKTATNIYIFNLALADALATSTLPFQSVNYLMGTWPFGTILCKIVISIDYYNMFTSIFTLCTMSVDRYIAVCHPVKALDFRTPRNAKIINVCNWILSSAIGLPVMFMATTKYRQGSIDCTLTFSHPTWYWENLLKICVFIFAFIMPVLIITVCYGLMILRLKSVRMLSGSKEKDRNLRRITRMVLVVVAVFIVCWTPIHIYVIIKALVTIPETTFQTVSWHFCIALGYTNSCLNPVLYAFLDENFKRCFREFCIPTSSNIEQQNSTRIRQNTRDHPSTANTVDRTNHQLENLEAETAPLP
Nociceptin receptor, sequence (P41146 whole entry): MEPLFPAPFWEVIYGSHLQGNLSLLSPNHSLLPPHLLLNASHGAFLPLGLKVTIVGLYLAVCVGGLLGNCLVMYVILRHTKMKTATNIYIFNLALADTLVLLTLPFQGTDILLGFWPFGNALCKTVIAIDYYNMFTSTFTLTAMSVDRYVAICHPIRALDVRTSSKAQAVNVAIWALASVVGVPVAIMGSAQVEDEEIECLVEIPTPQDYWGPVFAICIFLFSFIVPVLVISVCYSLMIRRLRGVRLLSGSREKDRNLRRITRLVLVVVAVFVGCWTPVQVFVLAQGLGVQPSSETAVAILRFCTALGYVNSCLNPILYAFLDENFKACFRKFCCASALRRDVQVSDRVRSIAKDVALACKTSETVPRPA
Delta-type opioid receptor, sequence (P41143 whole entry): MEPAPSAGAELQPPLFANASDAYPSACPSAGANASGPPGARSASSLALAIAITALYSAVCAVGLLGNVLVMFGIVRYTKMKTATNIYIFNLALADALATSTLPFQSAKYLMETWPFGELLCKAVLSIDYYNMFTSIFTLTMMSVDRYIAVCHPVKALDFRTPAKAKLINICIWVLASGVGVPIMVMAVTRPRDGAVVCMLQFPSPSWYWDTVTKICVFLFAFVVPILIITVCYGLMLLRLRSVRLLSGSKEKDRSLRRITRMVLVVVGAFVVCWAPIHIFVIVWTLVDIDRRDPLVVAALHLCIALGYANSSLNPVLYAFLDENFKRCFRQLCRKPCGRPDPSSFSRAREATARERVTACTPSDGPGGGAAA

Consider `COCc1cccnc1-n1cc(CN2CCC3(CC2)OCCc2cc(F)sc23)c(C)n1`, for which the inhibition constant (Ki) – broadly, the dissociation constant of the complex between target and ligand, obtained from inhibition or displacement – on Nociceptin receptor was found to be 0.0939 nM.

Take `CNCc1cccc(F)c1-n1cc(CN2CCC3(CC2)OCC(F)(F)c2cc(Cl)sc23)c(C)n1.O=C(O)C(O)C(O)C(=O)O`: the Ki on Mu-type opioid receptor is more than 375 nM; in data set [1], more than 375 nM; in data set [2], more than 375 nM; at Nociceptin receptor it was 0.097 nM. The Occ in the data set with Rattus norvegicus [3] is 100%.

For `Cc1nn(-c2ncccc2F)cc1CN1CCC2(CC1)OCCc1cc(F)sc12`, the inhibitory constant (Ki) on Nociceptin receptor was 0.139 nM.

On to `Cc1nn(-c2c(F)cccc2F)cc1CN1CCC2(CC1)OCC(F)(F)c1cc(Cl)sc12.O=C(O)C(O)C(O)C(=O)O`, for which, in [4], the Vd (in general, a proportionality between amount in the body and measured concentration, not a real space) turned out to be 28.2 L/kg. The Ki at Mu-type opioid receptor is more than 375 nM; in data set [1], more than 375 nM; in data set [2], more than 375 nM; at Nociceptin receptor it was 0.172 nM. Further, in [5], the AUC(0-inf) (usually total exposure, with the tail of the curve extrapolated) is 438 ng·h/mL. Besides, the clearance (commonly a measure of how efficiently the substance is removed, as volume per time) in [6] stood at 52.9 mL/min/kg. Also, in data set [7], the bioavailability – broadly, the share of a dose that reaches the circulation, judged against a reference dose that is usually intravenous – was 49%. Moreover, the half-life in data set [8] was 10.8 h. Further, the Occ in the data set with Rattus norvegicus [3] amounted to 49%.

In the case of `Cc1nn(-c2c(F)cccc2CN(C)C)cc1CN1CCC2(CC1)OCCc1cc(Cl)sc12`, on Nociceptin receptor, the inhibitory constant (Ki) worked out at 0.122 nM.

As for `Cc1nn(-c2ncccc2CN(C)C)cc1CN1CCC2(CC1)OCC(F)(F)c1cc(Cl)sc12.O=C(O)C(O)C(O)C(=O)O`, the Ki at Mu-type opioid receptor was more than 375 nM; in data set [1], more than 375 nM; in data set [2] it was more than 375 nM; at Nociceptin receptor, 0.371 nM. Moreover, the Occ with Rattus norvegicus [3] turned out to be 72%.

For `Cc1nn(-c2c(F)cccc2C(N)=O)cc1CN1CCC2(CC1)OCCc1cc(F)sc12`, the inhibition constant (Ki) on Nociceptin receptor is 0.0954 nM.

With `Cc1nn(-c2c(F)cccc2CN(C)C)cc1CN1CCC2(CC1)OCC(F)(F)c1cc(Cl)sc12.O=C(O)C(O)C(O)C(=O)O`, the Ki is more than 375 nM on Mu-type opioid receptor, more than 375 nM in data set [1], more than 375 nM in [2] and 0.145 nM on Nociceptin receptor. The Occ with Rattus norvegicus [3] turned out to be 97%.

In the case of `Cc1nn(-c2c(F)cccc2CN(C)C)cc1CN1CCC2(CC1)OCCc1cc(F)sc12`, the Ki on Nociceptin receptor amounted to 0.0648 nM.

Take `Cc1nn(-c2ncccc2-c2ncc[nH]2)cc1CN1CCC2(CC1)OCC(F)(F)c1cc(Cl)sc12`: the Ki on Mu-type opioid receptor is more than 375 nM; in [1], more than 375 nM; in data set [2], more than 375 nM; on Nociceptin receptor it was 0.0916 nM. The molecule also yielded an Occ in the data set with Rattus norvegicus [3] of 88%.

For `COCc1cccnc1-n1cc(CN2CCC3(CC2)OCCc2cc(Cl)sc23)c(C)n1`, the Ki at Nociceptin receptor came out at 0.0908 nM.

Regarding `Cc1nn(-c2c(F)cccc2F)cc1CN1CCC2(CC1)OCCc1cc(F)sc12`, the Ki at Nociceptin receptor is 0.0711 nM.

`COCc1cccnc1-n1cc(CN2CCC3(CC2)OCC(F)(F)c2cc(Cl)sc23)c(C)n1.O=C(O)C(O)C(O)C(=O)O`: the inhibition constant (Ki) on Mu-type opioid receptor was more than 375 nM; in data set [1] it was more than 375 nM; in [2], more than 375 nM; on Nociceptin receptor, 0.185 nM. For the same molecule, the Stability entry in data set [9] is “Stable”. This molecule displayed an Occ in the data set on Rattus norvegicus [3] of 90%.

In the case of `Cc1nn(-c2ncccc2CO)cc1CN1CCC2(CC1)OCC(F)(F)c1cc(Cl)sc12.O=C(O)C(O)C(O)C(=O)O`, the bioavailability in [10] was determined as 57%. This molecule also registered a Vd in data set [4] of 5.3 L/kg. Besides, the Ki at Mu-type opioid receptor is more than 375 nM; in data set [1], more than 375 nM; in data set [2] it was more than 375 nM; on Nociceptin receptor, 0.105 nM. The values for the Activity result in the data set on Rattus norvegicus [11] and with Rattus norvegicus [13] were “Dose-dependent effect” and “Non-toxic”, respectively. In [6], this molecule showed a clearance of 23.9 mL/min/kg. Moreover, the AUC(0-inf) in data set [12] was 4100 ng·h/mL. Further, in the data set with Rattus norvegicus [14], the result was Active. In addition, in [8], the half-life is 3.8 h. For the same molecule, in the data set on Rattus norvegicus [3], the Occ is given as 62%.

In [4], `Cc1nn(-c2ncccc2F)cc1CN1CCC2(CC1)OCC(F)(F)c1cc(Cl)sc12.O=C(O)C(O)C(O)C(=O)O` gave a volume of distribution (Vd) of 13.6 L/kg. Besides, the inhibition constant (Ki) is more than 375 nM at Mu-type opioid receptor, more than 375 nM in data set [1], more than 375 nM in [2] and 0.176 nM at Nociceptin receptor. The same molecule gave an area under the curve AUC(0-inf) in [5] of 1820 ng·h/mL. For the same molecule, the clearance in data set [6] came out at 19.8 mL/min/kg. Further, the bioavailability in data set [7] was 62%. The half-life in data set [8] is 12.1 h. The same molecule showed an Occ with Rattus norvegicus [3] of 55%.

In [10], `Cc1nn(-c2c(F)cccc2CO)cc1CN1CCC2(CC1)OCC(F)(F)c1cc(Cl)sc12.O=C(O)C(O)C(O)C(=O)O` had a bioavailability of 51%. This molecule registered a Vd in data set [4] of 12.7 L/kg. Moreover, the inhibitory constant (Ki) on Mu-type opioid receptor was more than 375 nM; in data set [1] it was more than 375 nM; in data set [2], more than 375 nM; on Nociceptin receptor, 0.114 nM. Further, the clearance in data set [6] was found to be 60.5 mL/min/kg. Also, the AUC(0-inf) in data set [12] came out at 1280 ng·h/mL. Further, the half-life in [8] was 3.9 h. Also, the Occ in the data set with Rattus norvegicus [3] worked out at 87%.
